{"data": "Results gathered from unrelated publications", "target": "Dual specificity tyrosine-phosphorylation-regulated kinase 1B (DYRK1B, Homo sapiens, UniProt Q9Y463)", "technique": "competition with immobilised ligand", "note": "Each line is one published result; the experiments were not run side by side."}
{"Structure (SMILES)": "CNC(=O)[C@@H]1CC[C@@H](n2c(-c3ccc4cnccc4c3)nc3ccc(C(=O)NCc4cccc(C(N)=O)c4)cc32)C1", "assay": "binding", "conditions": "1 µM", "remaining binding [%]": 45}
{"Structure (SMILES)": "O=C(NCC1CCOCC1)c1n[nH]cc1NC(=O)c1c(F)cccc1F", "assay": "binding", "conditions": "1 µM", "remaining binding [%]": 10}
{"Structure (SMILES)": "Cc1cnc(Nc2ccc(C(=O)N3CCC(N4CCCC4)CC3)cc2)nc1-c1cc2ccccc2s1", "assay": "binding", "conditions": "1 µM", "remaining binding [%]": 43}
{"Structure (SMILES)": "COc1ncc2cc3ccccc3nc2c1C#N", "assay": "cell-free assay", "conditions": "5 µM", "remaining binding [%]": 81}
{"Structure (SMILES)": "COc1cnc(Nc2cccc(S(N)(=O)=O)c2)nc1N1CCN(c2ccccc2)CC1", "assay": "binding", "conditions": "1 µM", "remaining binding [%]": 100}
{"Structure (SMILES)": "CCC(=O)N[C@@H]1CC[C@H](C(=O)N(C)c2ccc(-c3nc4ccccc4o3)cc2)C1", "assay": "cell-free assay", "conditions": "1 µM", "remaining binding [%]": 36}
{"Structure (SMILES)": "C[C@@H](c1ccc(-n2cnc3c(N)ncnc32)cc1)N1CCc2nn(C)c(Cc3ccccc3)c2C1=O", "assay": "binding", "conditions": "0.1 µM", "remaining binding [%]": 91}
{"Structure (SMILES)": "Nc1c(C(=O)NCc2ccc(C(=O)NCCCC3CCCCC3)cc2)cnn1-c1ccccc1", "assay": "cell-free assay", "conditions": "0.1 µM", "remaining binding [%]": 100}
{"Structure (SMILES)": "O=C(c1ccc(Nc2nccc(-c3cc4ccccc4s3)n2)cc1)N1CCC(N2CCCC2)CC1", "assay": "binding", "conditions": "1 µM", "remaining binding [%]": 99}
{"Structure (SMILES)": "CNCc1ccccc1-c1csc([C@H](C)Nc2nc(C)nc3cc(OC)c(OC)cc23)c1", "assay": "cell-free assay", "conditions": "1 µM", "remaining binding [%]": 55}
{"Structure (SMILES)": "c1cncc(-c2cccc(Nc3nccc(NC4CCCCC4)n3)c2)c1", "assay": "binding", "conditions": "10 µM", "remaining binding [%]": 38}
{"Structure (SMILES)": "CN(C)c1ncnc(-c2ccc3nc(Nc4cc(CN5CCN(C(=O)CC(F)(F)F)CC5)ccn4)[nH]c3c2)c1Cl", "assay": "cell-free assay", "conditions": "1 µM", "remaining binding [%]": 100}
{"Structure (SMILES)": "O=C(NCCCN1CCOCC1)c1ccc(Nc2ncc(Cl)c(-c3ccc(Cl)s3)n2)cc1", "assay": "binding", "conditions": "1 µM", "remaining binding [%]": 13}
{"Structure (SMILES)": "COc1ccc2c(c1)O[C@H](c1ccc(OC)c(OC)c1)C[C@@H]2NC(=O)C1(c2ccc3c(c2)OC(F)(F)O3)CC1", "assay": "cell-free assay", "conditions": "1 µM", "remaining binding [%]": 91}
{"Structure (SMILES)": "CC(C)(C)c1ccc(-c2nc(CBr)nn2-c2cccc(O)c2)cc1", "assay": "cell-free assay", "conditions": "10 µM", "remaining binding [%]": 78}
